Experimental data reported in ChEMBL document CHEMBL4387752, “Identification of substituted benzothiazole sulfones as potent and selective inhibitors of endothelial lipase” (Bioorg Med Chem Lett, 2019).
pIC50: −log10 of the molar value. Active and inactive are the calls of the source. The calls are words filed in the database; no cut-off is given here.

Columns and labels:
Endothelial lipase [1] = biological target: T1, Endothelial lipase (Homo sapiens, UniProt Q9Y5X9); test: Inhibition of human endothelial lipase derived from human HT1080 cell conditioned media using PED-A1 as substrate incubated for 20 mins and measured every 20 secs for 10 mins by FRET assay
T1 sequence (Q9Y5X9 whole entry): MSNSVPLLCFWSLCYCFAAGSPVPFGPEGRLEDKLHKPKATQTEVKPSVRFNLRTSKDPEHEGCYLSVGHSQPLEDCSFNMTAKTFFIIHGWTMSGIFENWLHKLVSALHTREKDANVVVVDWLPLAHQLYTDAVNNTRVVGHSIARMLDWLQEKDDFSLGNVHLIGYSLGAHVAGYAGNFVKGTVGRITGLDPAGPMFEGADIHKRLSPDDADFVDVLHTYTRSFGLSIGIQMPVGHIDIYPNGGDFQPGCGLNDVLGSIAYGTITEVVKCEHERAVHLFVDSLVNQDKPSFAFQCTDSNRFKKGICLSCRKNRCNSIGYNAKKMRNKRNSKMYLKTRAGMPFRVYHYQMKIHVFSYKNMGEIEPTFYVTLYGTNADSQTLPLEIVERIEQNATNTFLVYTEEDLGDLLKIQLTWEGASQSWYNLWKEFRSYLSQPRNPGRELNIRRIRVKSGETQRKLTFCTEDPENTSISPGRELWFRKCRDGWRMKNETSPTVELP
Summary of the method: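 IC50s were calculated from mean inhibition values of duplicate determinations.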

Endothelial lipase [2] = biological target: T2, Endothelial lipase (Mus musculus, UniProt Q9WVG5); test: Inhibition of mouse endothelial lipase expressed in HEK293F cells using D31-POPC-HDL as substrate incubated for 2 hrs in presence of mouse plasma by LC/MS analysis
T2 sequence (Q9WVG5 whole entry): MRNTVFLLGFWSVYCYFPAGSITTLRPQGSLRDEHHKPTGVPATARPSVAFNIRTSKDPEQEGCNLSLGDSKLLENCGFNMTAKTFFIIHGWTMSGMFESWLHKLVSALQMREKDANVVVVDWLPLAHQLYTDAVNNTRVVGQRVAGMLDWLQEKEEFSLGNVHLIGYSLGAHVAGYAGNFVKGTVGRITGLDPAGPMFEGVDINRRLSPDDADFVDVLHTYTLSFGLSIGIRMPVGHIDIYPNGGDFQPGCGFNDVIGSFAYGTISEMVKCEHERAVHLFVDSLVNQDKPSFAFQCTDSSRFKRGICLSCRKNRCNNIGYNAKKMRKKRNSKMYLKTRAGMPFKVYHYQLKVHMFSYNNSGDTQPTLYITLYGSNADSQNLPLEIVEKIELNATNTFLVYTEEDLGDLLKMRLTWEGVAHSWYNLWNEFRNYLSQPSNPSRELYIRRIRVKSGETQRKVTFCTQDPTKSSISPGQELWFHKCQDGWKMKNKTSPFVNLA
Summary of the method: (§1)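 IC50 values were derived from the means of duplicate inhibition measurements.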

[3] = Cmax in Balb/c mouse at 10 mg/kg, po; assay type: ADME, organism-based; set-up: dose 10 mg/kg, route oral; details: in vivo
Summary of the method: (§2)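 Oral PK in fasted male balb/c mice. Dosing vehicle was ethanol/PEG 400/water (10:60:30).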

[4] = Plasma concentration in Balb/c mouse at 10 mg/kg, po measured after 7 hrs; assay type: ADME, organism-based; summary of the method: as §2
[5] = Plasma concentration in Balb/c mouse at 10 mg/kg, po measured after 24 hrs; assay type: ADME, organism-based; summary of the method: as §2
[6] = Tmax in Balb/c mouse at 10 mg/kg, po; assay type: ADME, organism-based; details: in vivo; summary of the method: as §2
[7] = Total AUC in Balb/c mouse at 10 mg/kg, po measured after 24 hrs; assay type: ADME, organism-based; set-up: dose 10 mg/kg, time AUCmax, route oral; details: in vivo; summary of the method: as §2
[8] = Permeability of compound at pH 5.5 by PAMPA; assay type: ADME; details: read-out: permeability
Summary of the method: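 Permeability was measured by parallel artificial membrane permeability assay (PAMPA) at pH 5.5 and pH 7.4. Values are reported in nm/s.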

Homo sapiens = organism: Homo sapiens; test: Selectivity index, ratio of IC50 for inhibition of human hepatic lipase expressed in African green monkey COS7 cells to IC50 for inhibition of human endothelial lipase derived from human HT1080 cell conditioned media; assay type: cell-based
Endothelial lipase [9] = biological target: T1, Endothelial lipase; test: Inhibition of human endothelial lipase using D31-POPC-HDL as substrate incubated for 2 hrs in presence of human serum by LC/MS analysis; summary of the method: as §1
Endothelial lipase [10] = biological target: T2, Endothelial lipase; test: Inhibition of endothelial lipase in hepatic lipase knock-out mouse plasma using D31-POPC-HDL as substrate incubated for 2 hrs by LC/MS analysis; assay type: cell-free; summary of the method: as §1
[11] = Cmax in Balb/c mouse at 20 mg/kg, po; assay type: ADME, organism-based; set-up: dose 20 mg/kg, route oral; details: in vivo; summary of the method: as §2
[12] = Plasma concentration in Balb/c mouse at 20 mg/kg, po measured after 7 hrs; assay type: ADME, organism-based; summary of the method: as §2
[13] = Plasma concentration in Balb/c mouse at 20 mg/kg, po measured after 24 hrs; assay type: ADME, organism-based; summary of the method: as §2
[14] = Tmax in Balb/c mouse at 20 mg/kg, po; assay type: ADME, organism-based; details: in vivo; summary of the method: as §2
[15] = Total AUC in Balb/c mouse at 20 mg/kg, po measured after 24 hrs; assay type: ADME, organism-based; set-up: dose 20 mg/kg, time AUCmax, route oral; details: in vivo; summary of the method: as §2
[16] = Cmax in Balb/c mouse at 30 mg/kg, po; assay type: ADME, organism-based; set-up: dose 30 mg/kg, route oral; details: in vivo; summary of the method: as §2
[17] = Plasma concentration in Balb/c mouse at 30 mg/kg, po measured after 7 hrs; assay type: ADME, organism-based; summary of the method: as §2
[18] = Plasma concentration in Balb/c mouse at 30 mg/kg, po measured after 24 hrs; assay type: ADME, organism-based; summary of the method: as §2
[19] = Tmax in Balb/c mouse at 30 mg/kg, po; assay type: ADME, organism-based; details: in vivo; summary of the method: as §2
[20] = Ratio of total AUC in Balb/c mouse at 20 mg/kg, po to total AUC in Balb/c mouse at 10 mg/kg, po measured after 24 hrs; assay type: ADME, organism-based; details: in vivo
Summary of the method: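 Ratio of AUCtotal between 20 and 10 mg/kg oral doses in fasted male balb/c mice. Vehicle was ethanol/PEG 400/water (10:60:30).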

[21] = Cmin in C57BL/6 mouse at 20 mg/kg, po bid measured after 102 hrs; assay type: ADME, organism-based; details: in vivo, read-out: Cmin
Summary of the method: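 Satellite PK cohort of wild-type C57BL/6 mice given 20 mg/kg p.o. b.i.d. over 4 days. Plasma levels were taken at 8, 24 and 102 h.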

Mus musculus = test: Increase in HDL-C level in C57BL/6 mouse plasma at 20 mg/kg, po bid measured after 1 to 4 days by FPLC analysis; assay type: functional, organism-based
Summary of the method: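 Wild-type C57BL/6 mice were dosed at 20 mg/kg p.o. b.i.d. for 4 days alongside a vehicle control group. Lipoprotein profiles were obtained by FPLC on day 1 and day 4, using plasma pooled from 8 mice.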

[22] = Ratio of Cmin in C57BL/6 mouse at 20 mg/kg, po bid measured after 8 hrs to IC50 for inhibition of mouse endothelial lipase expressed in HEK293F cells using D31-POPC-HDL as substrate incubated for 2 hrs in presence of mouse plasma by LC/MS analysis; assay type: organism-based; details: in vivo
[23] = Ratio of Cmin in C57BL/6 mouse at 20 mg/kg, po bid measured after 102 hrs to IC50 for inhibition of mouse endothelial lipase expressed in HEK293F cells using D31-POPC-HDL as substrate incubated for 2 hrs in presence of mouse plasma by LC/MS analysis; assay type: organism-based; details: in vivo

COCCS(=O)(=O)C(C(=O)NCC(=O)NC1CC1)c1nc2ccc(-c3ccc(F)nc3)cc2s1 (stereo not given)
pIC50 (Endothelial lipase [1]): 8.34
pIC50 (Endothelial lipase [2]): 6.92
Cmax [3]: 39 µM
concentration at 7 h [4]: 1700 nM
concentration at 24 h [5]: 14 nM
Tmax [6]: 1 h
AUC at 24 h [7]: 111 µM·h
Papp [8]: 9.4 ×10⁻⁶ cm/s
Ratio IC50 (Homo sapiens): 84
pIC50 (Endothelial lipase [9]): 7.08
pIC50 (Endothelial lipase [10]): 6.51
Cmax [11]: 143 µM
concentration at 7 h [12]: 7.4 µM
concentration at 24 h [13]: 45 nM
Tmax [14]: 30 min
AUC at 24 h [15]: 400 µM·h
Cmax [16]: 142 µM
concentration at 7 h [17]: 2420 nM
concentration at 24 h [18]: 25 nM
Tmax [19]: 15 min
Ratio [20]: 3.6
concentration at 102 h [21]: 6.5 µM
Activity (Mus musculus): inactive
Ratio [22]: > 15
Ratio [23]: > 15
